Experimental data pooled from the literature.
Lines come from different studies, so protocols differ.
Observed: cell growth or viability

`COc1cccc2c1C(=O)c1c(O)c3c(c(O)c1C2=O)C[C@@](O)(C(=O)CO)C[C@@H]3O[C@H]1C[C@H](N)[C@H](O)[C@H](C)O1` has a viability of 20.2% (A549; MTT; 50 µg/mL, 48 h, serum-free).
With `Cc1nc(Nc2ccc3c(c2)/C(=C/c2ccccc2C)C(=O)N3C)c2ccccc2n1` the IC50 was 21.6 µM (A549; MTT).
`Cc1cccc(/C=C/C(=O)Nc2cc(-c3ccnc(N4CCC(O)CC4)c3)ccn2)c1` has an inhibition of 74.5% (A549; MTT; 5 µM).
For `Cc1nc(Nc2ccc3c(c2)CC(=O)N3)c2ccccc2n1`, the IC50 was 28.5 µM (A549; MTT).
`CC(=NNC(=O)COc1ccc2c(C)c(Cc3ccccc3)c(=O)oc2c1C)c1ccc(Br)cc1` gave a viability of 2.33% (PC-3; MTT; 500 µg/mL).
With `O=C(/C=C/c1cccc(F)c1)Nc1cc(-c2ccnc(N3CCC(O)CC3)c2)ccn1` the inhibition was 62.4% (A549; MTT; 5 µM).
`Cc1nc(Nc2ccc3c(c2)C(C)(C)C(=O)N3C)c2ccccc2n1` has an IC50 of 2.09 µM (A549; MTT).
With `CCc1c(C)c2ccc(OCC(=O)NNC(=S)Nc3ccccc3)c(C)c2oc1=O` the viability was 48.3% (PC-3; MTT; 31.25 µg/mL).
`O=C(C=Cc1ccccc1)Nc1cc(-c2ccnc(N3CCOCC3)c2)ccn1` has an inhibition of 76.7% (A549; MTT; 5 µM).
`COc1cccc2c1C(=O)c1c(O)c3c(c(O)c1C2=O)C[C@@](O)(C(=O)CO)C[C@@H]3O[C@H]1C[C@H](N)[C@H](O)[C@H](C)O1` gave an IC50 of 6.5 µM (HUVEC; MTT; 24 h).
For `Cc1cc(NC(=O)C=Cc2ccccc2)cc(-c2ccnc(N3CCC(O)CC3)c2)c1`, the inhibition was 37.6% (A549; MTT; 5 µM).
With `C=CCNC(=S)NNC(=O)COc1ccc2c(C)c(CC)c(=O)oc2c1C` the viability was 2.65% (PC-3; MTT; 1000 µg/mL).
For `O=C(CCc1ccccc1)Nc1cc(-c2ccnc(N3CCC(O)CC3)c2)ccn1`, the inhibition was 65.7% (A549; MTT; 5 µM).
The IC50 of `O=C(O)c1ccc2c(c1)nc(Nc1cccc(Cl)c1)c1ccncc12` is reported as 3.1 µM (NCI-H522; crystal violet; 48 h).
The inhibition of `O=C(C=Cc1ccc(F)cc1)Nc1cc(-c2ccnc(N3CCC(O)CC3)c2)ccn1` is reported as 65.9% (A549; MTT; 5 µM).
`CCc1c(C)c2ccc(OCc3nnc(S)n3N)c(C)c2oc1=O` gave a viability of 11.3% (PC-3; MTT; 125 µg/mL).
`Cc1ccc(-c2cc(-c3ccc(Cl)cc3)c3c(=O)n(C)c(=O)n(C)c3n2)cc1` gave an IC50 of 11.7 µM (PC-3; MTT; 48 h).
`Cc1cc(NC(=O)C=Cc2ccccc2)cc(-c2ccnc(N3CCC(CO)CC3)c2)c1` gave an inhibition of 54.3% (A549; MTT; 5 µM).
The viability of `CCc1c(C)c2ccc(OCC(=O)NN=Cc3ccc([N+](=O)[O-])cc3)cc2oc1=O` is reported as 5.32% (PC-3; MTT; 500 µg/mL).
With `C=CC(=O)NC1CCN(c2ncc3ncnc(Nc4ccc(Oc5ccc6c(c5)ncn6C)c(C)c4)c3n2)CC1` the IC50 was 0.0581 µM (NCI-H2170).
`C=CCOc1ccc2c(C)c(CC)c(=O)oc2c1C` has a viability of 7.08% (PC-3; MTT; 500 µg/mL).
For `COc1ccc(-c2cc(-c3ccc(OC)cc3)c3c(=O)n(C)c(=O)n(C)c3n2)cc1`, the IC50 was 26.2 µM (PC-3; MTT; 48 h).
With `CC(C)C[C@@H]1NC(=O)[C@@H](N(C)C(=O)[C@H](CC2CCC2)NC(=O)[C@@H]2C[C@@H](F)CN2C(=O)C2(C(F)(F)F)CC(F)(F)C2)CCCCNC(=O)C2(CC2)NC(=O)[C@H](Cc2cc(Cl)ccc2Cl)N(C)C1=O` the GI50 was 0.032 µM (NCI-H1048; MTT; 5 days).
The IC50 of `COc1ccc(-c2cc(-c3ccc(OC)cc3)c3c(=O)[nH]c(=O)[nH]c3n2)cc1` is reported as 12.3 µM (PC-3; MTT; 48 h).
`Cc1c(Cc2ccccc2)c(=O)oc2c(C)c(OCC(=O)NN=Cc3ccccc3)ccc12` gave a viability of 21.2% (PC-3; MTT; 125 µg/mL).
The IC50 of `COc1cc2ncnc(Nc3ccc4c(c3)/C(=C/c3ccccc3)C(=O)N4)c2cc1OC` is reported as 17.1 µM (A549; MTT).
With `CCNC(=S)NNC(=O)COc1ccc2c(C)c(CC)c(=O)oc2c1C` the viability was 99% (PC-3; MTT; 31.25 µg/mL).
`O=C(C=Cc1ccccc1)Nc1cccc(-c2ccnc(N3CCOCC3)c2)c1` has an inhibition of 49.3% (A549; MTT; 5 µM).
